Sampled rows, rich in hits. Any-hit rate of the full collection: about 1.5%.
NR2E3 ag-1: inhibitors of NR2E3-RetCOR corepressor binding, primary screen, NR2E3 agonist project, biochemical, TR-FRET, GST-NR2E3, biotin-RetCOR; actives 0.12% (n = 320,000); inhibition of corepressor binding, % at 4.78 µM; 1536-well;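 active = percent inhibition above the cutoff of mean plus 3 SD of all tested compounds, set per screening campaign, cut at about 20% in these data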;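 also: 0% = DMSO wells and 100% = biotin wells as full block of FRET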
Target sequence (Q9Y5X4 whole entry, looked up): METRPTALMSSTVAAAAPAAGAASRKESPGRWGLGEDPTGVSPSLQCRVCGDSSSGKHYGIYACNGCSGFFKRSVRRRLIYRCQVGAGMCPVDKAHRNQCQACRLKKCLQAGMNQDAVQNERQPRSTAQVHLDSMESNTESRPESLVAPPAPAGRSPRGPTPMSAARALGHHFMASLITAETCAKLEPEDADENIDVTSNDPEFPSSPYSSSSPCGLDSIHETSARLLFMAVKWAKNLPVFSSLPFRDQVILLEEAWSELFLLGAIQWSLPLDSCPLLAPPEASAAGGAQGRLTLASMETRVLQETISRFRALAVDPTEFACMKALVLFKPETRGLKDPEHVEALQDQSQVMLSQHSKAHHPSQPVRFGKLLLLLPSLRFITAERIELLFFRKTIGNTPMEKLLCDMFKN
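System: GST-tagged NR2E3 plus biotinylated RetCOR corepressor; Amount: 1.35 nM GST-tagged NR2E3 final; Dosing: single nominal compound dose of 4.8 µM; Schedule: 5 h incubation at 4 °C; Technique: TR-FRET with europium anti-GST and streptavidin-D2, 340 nm excitation; Controls: biotin wells as high control, 0.6% DMSO wells as low control.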
NR2E3 ag-2: NR2E3 agonists in two-hybrid cells, primary screen, cell-based, luminescence, CHO-S, Gal4-NCOR/VP16-NR2E3; actives 0.35% (n = 360,000); inhibition of corepressor binding, % at 3.98 µM; luciferase; Photoreceptor-specific nuclear receptor (Homo sapiens), Q9Y5X4; AID 602229, 2012;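 active = inhibition above the mean of all tested compounds plus 3 SD, cut at about 70% in these data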;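 also: 0% = DMSO with NR2E3 transfected cells and 100% = cells lacking NR2E3 construct; higher means lower luciferase signal from less NR2E3 corepressor binding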
PG9 Ab binder: binders of HIV-1 gp120 antibody PG9, primary screen, biochemical, TR-FRET; actives 0.43% (n = 360,000); HIV-1 gp120 / PG9 antibody interaction; TR-FRET gp120-PG9 antibody binding; inhibition, % at 6.7 µM; in the data active = inhibition above about 8.5%
NR1D1 modulator: modulators of Rev-erb alpha DNA binding, primary screen, biochemical, FITC-DNA, fluorescence polarization, uHTS; activity, % at 10 µM; Rev-erbα–FITC-DNA binding, 90 min; actives 0.79% (n = 370,000); Nuclear receptor subfamily 1 group D member 1 (Homo sapiens), P20393;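 active = activity above about 14%, limit read from the data; passing the limit was not always enough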;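 also: 0% = DMSO wells with 35 nM protein and 100% = DMSO wells with 750 nM protein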
NR2E3 ag confirm-1: NR2E3 agonists, confirmation, biochemical, TR-FRET; AID 2379, 2010; shares compounds with NR2E3 ag-1; actives 39% (n = 360); activation (reported as inhibition), % at 3.98 µM; cell-free NR2E3 corepressor release, 5 h; in the data active = activation above about 20%
PPARg-NCOR2 ctr: agonists of PPARg-NCOR2 corepressor interaction, counter-screen for NR2E3 agonist project, biochemical, TR-FRET | shares compounds with NR2E3 ag-1 | TR-FRET PPARg-NCOR2 coregulator interaction | inhibition, % at 3.98 µM | actives 45% (n = 360); in the data active = inhibition above about 20%;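 also: 0% = DMSO vehicle and 100% = wells without protein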
NR2E3 ag confirm-2: NR2E3 agonist confirmation in cells, cell-based, luminescence, CHO-S two-hybrid. actives 51% (n = 2,300). CHO-S mammalian two-hybrid NR2E3-NCOR, luciferase luminescence. shares compounds with NR2E3 ag-2. inhibition, % at 3.98 µM;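 active = average inhibition above a cutoff equal to the mean inhibition of all tested compounds plus one SD, cut at about 70% in these data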;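 also: 0% = DMSO in NR2E3 cells and 100% = DMSO in cells lacking NR2E3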
VP16 counter: GAL4-VP16 reporter modulators, confirmation, counter-screen for NR2E3 agonist project, cell-based, luminescence, CHO-S, high throughput; CHO-S GAL4-VP16 luciferase reporter; actives 29% (n = 2,300); shares compounds with NR2E3 ag-2; AID 624379, 2012; inhibition, % at 3.98 µM;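 active = mean inhibition above a cutoff equal to the average over all tested compounds plus one standard deviation, cut at about 70% in these data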;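 also: luciferase from a UAS reporter driven by GAL4-VP16 transactivation; 0% = DMSO with VP16-transfected cells and 100% = DMSO with cells lacking VP16; higher means less reporter light so more repression of VP16 activity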
PG9 bind confirm: binders of anti-gp120 antibody PG9, confirmation, biochemical, TR-FRET. shares compounds with PG9 Ab binder. TR-FRET PG9 antibody binding. inhibition, % at 6.7 µM. actives 90% (n = 1,500). AID 651571, 2012; in the data active = inhibition above about 9%
PGV04 counter: binders of control antibody PGV04, counter-screen for PG9 antibody binder project, biochemical, TR-FRET, distinct HIV envelope site; shares compounds with PG9 Ab binder; TR-FRET PGV04 antibody-gp120 binding; inhibition, % at 6.7 µM; actives 95% (n = 1,500); AID 651604, 2012; in the data active = inhibition above about 9.5%
Numbers without * were called inactive; · = not tested or not shown.

SMILES | NR2E3 ag-1 | NR2E3 ag-2 | PG9 Ab binder | NR1D1 modulator | NR2E3 ag confirm-1 | PPARg-NCOR2 ctr | PG9 bind confirm | PGV04 counter | others
O=S1(=O)c2ccc(Br)cc2OC[C@@H](c2ccccc2)N1Cc1cn(Cc2ccccc2)nn1 | · | · | · | 0 | · | · | · | ·
CCOC(=O)c1c(-c2ccc(C)s2)csc1N | 68* | -8 | -3 | 1 | -4 | -5 | · | ·
O=C(C1CC1)N1CCc2cc(Br)cc(S(=O)(=O)N3CCN(c4ccccn4)CC3)c21 | 1 | 87* | -1 | -9 | · | · | · | · | NR2E3 ag confirm-2=90*;VP16 counter=2
CCOC(=O)Cn1c(=S)[nH]c2c(oc3ccc(Cl)cc32)c1=O | 25* | -17 | 16* | 8 | 46* | 41* | 7 | 9.4*
COc1ccc(CN(C)C(=O)c2cccc(S(=O)(=O)N3CCN(c4ccccc4)CC3)c2)c(OC)c1OC | 5 | 54 | -1 | 4 | · | · | · | · | NR2E3 ag confirm-2=83*;VP16 counter=64
O=C(O)c1cccc(-n2c(/C=C/c3ccccc3)nc3ccccc3c2=O)c1 | -1 | 18 | -1 | 4 | · | · | · | ·
Cc1ccccc1NC(=O)Nc1nc2ccc(S(C)(=O)=O)cc2s1 | 4 | -50 | 11* | 6 | · | · | 12* | 28*
Cc1cc(N2C(=O)C(O)=C(C(=O)c3cc4ccccc4o3)C2c2ccc(Cl)cc2)no1 (stereo not given) | 29* | 51 | 26* | 7 | 35* | 39* | 33* | 51* | NR2E3 ag confirm-2=88*;VP16 counter=59
CCC[C@@H]1C[C@@H](C(=O)N[C@@H]([C@H]2O[C@H](SC)[C@H](OP(=O)(O)O)[C@@H](O)[C@H]2O)[C@H](C)Cl)N(C)C1 | · | · | · | -6 | · | · | · | ·
O=C1CCC[C@H]2C[C@H](NCc3ccccc3F)CC[C@]23CCCN13 | · | · | · | 3 | · | · | · | ·
Cc1onc(-c2ccccc2Cl)c1C(=O)Nc1nnc(-c2ccc(Br)cc2)s1 | 22* | 14 | 27* | 0 | 14 | 15 | 31* | 49*
Cc1cc(N2C(=O)C(O)=C(C(=O)c3cc4ccccc4o3)C2c2ccc(Br)cc2)no1 (stereo not given) | 24* | -15 | 12* | -2 | 25* | 30* | 32* | 45*
CCCc1nc2sc3c(=O)[nH]cnc3c2c2c1CCCC2 | -2 | · | 2 | 19 | · | · | · | ·
CCOc1ccc2cc(C#N)c(SCC(=O)NC(C)CC)nc2c1 (stereo not given) | 2 | · | · | · | · | · | · | ·
COc1cccc(C2C(C(=O)c3cc4ccccc4o3)=C(O)C(=O)N2c2cc(C)on2)c1 (stereo not given) | 27* | -29 | 20* | -8 | 26* | 26* | 17* | 25*
CCCCCC(=O)NC1CCCCN(Cc2ccc(C)cc2)C1=O (stereo not given) | · | · | · | 5 | · | · | · | ·
CCOC(=O)C1CCCCN1C(=O)[C@@H]1CC=C[C@@H]2CCN(c3ccccc3)C(=O)[C@@H]21 (stereo not given in full) | · | · | · | -2 | · | · | · | ·
CC(=O)N1c2ccc(S(=O)(=O)N3CCC(C(=O)Nc4cccc(Cl)c4)CC3)cc2CC1C (stereo not given) | 2 | 78* | -1 | 5 | · | · | · | · | NR2E3 ag confirm-2=74*;VP16 counter=52
Cc1cc(N2C(=O)C(O)=C(C(=O)c3cc4ccccc4o3)C2c2cccc(Cl)c2)no1 (stereo not given) | 22* | 21 | 27* | -2 | 39* | 45* | 40* | 56*
COc1ccc2c(c1)CCCN2C(=O)C1CCCN(S(=O)(=O)c2ccc(C)c(C)c2)C1 (stereo not given) | · | · | · | -2 | · | · | · | ·
COC(=O)C[C@H]1CC[C@H]2[C@H](COc3ccc(NC(=O)C4CCOCC4)cc3C(=O)N2C)O1 | · | · | · | -4 | · | · | · | ·
CC(=O)c1cc(-c2ccc3c(c2)OCO3)c(=O)n2c1CCC2 | · | · | · | 6 | · | · | · | ·
O=C(C1=C(O)C(=O)N(CCCN2CCOCC2)C1c1ccc(Cl)cc1)c1cc2ccccc2o1 (stereo not given) | 30* | · | 20* | 0 | 28* | 21* | 24* | 30*
COc1ccccc1C1C(C(=O)c2cc3ccccc3o2)=C(O)C(=O)N1c1cc(C)on1 (stereo not given) | 22* | -5 | 10* | -4 | 20* | 19 | 18* | 32*
CCCCN1CCN(C(=O)Cn2c(=O)c3ccccc3n(CC)c2=O)CC1 | · | · | · | -4 | · | · | · | ·
SMILES | NR2E3 ag-1 | NR2E3 ag-2 | PG9 Ab binder | NR1D1 modulator | NR2E3 ag confirm-1 | PPARg-NCOR2 ctr | PG9 bind confirm | PGV04 counter | others
Cn1nc(-c2ccccn2)nc2c(=O)n(C)c(=O)nc1-2 | 41* | 107* | -4 | -28 | 33* | 57* | · | · | NR2E3 ag confirm-2=63;VP16 counter=64
CCNC(=O)CSc1nc2sccc2c(=O)n1-c1ccccc1 | -1 | -18 | 1 | 3 | · | · | · | ·
COCCC1CCCCN1C(=O)c1cc(COc2ccc(-n3cncn3)cc2)on1 (stereo not given) | 16 | 105* | -2 | 2 | · | · | · | · | NR2E3 ag confirm-2=95*;VP16 counter=79*
N#Cc1c(N)n(C2OC(CO)C(O)C2O)c2ncnc(N)c12 (stereo not given) | · | 89* | -2 | -5 | · | · | · | · | NR2E3 ag confirm-2=96*;VP16 counter=89*
Cc1ccc(C(=O)OCC(=O)c2c[nH]c3ccccc23)cc1 | 0 | -38 | 1 | -4 | · | · | · | ·
C/C(=N\NC(=S)NCCc1ccccc1)c1ccc(Cl)cc1Cl | 2 | -34 | -1 | 8 | · | · | · | ·
O=C(CSc1nc2ccccc2c(=O)n1Cc1ccccc1)NCc1ccco1 | 31* | -11 | 20* | 8 | 4 | 12 | 21* | 25*

Compound activity (PubChem BioAssay)
